From PubChem
MEKK3 PB1 HTS: MEKK3-MEK5 PB1 interaction, increase or decrease. bead-based flow cytometry, Alexa488-MEK5 binding to MEKK3; actives lie on both sides; 0 = blocked by unlabeled MEK5, 100 = vehicle. binding response (% of control), % at 10 µM. 290,000 compounds, 1.4% hits. AID 1529;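 active means binding response more than 3 SD above or below the average of its plate-row segment, actives on both sides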;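 further: Alexa488 bead fluorescence after subtracting the streptavidin-only scavenger bead signal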
MEKK2mut PB1 HTS: signal of MEK5 binding to mutant human MEKK2 PB1 domain. bead flow cytometry, Alexa488-MEK5 binding to MEKK2 mutant. percent response, % at 10 µM. 290,000 compounds, 0.35% hits; in the data active means percent response above about 24%, passing the limit was not always enough
DSG3 Ab inh: inhibitors of pemphigus antibody binding to human desmoglein-3 | DSG3-coupled beads, scFv-anti-DSG3-GFP binding, flow cytometry; active compounds read low | binding (percent of control), % at 10 µM | 310,000 compounds, 0.48% hits | AID 588358;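 active means binding more than 3 SD below its plate's average and above zero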;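 further: hits lower antibody fragment binding to DSG3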
UBC13 inh: human UBC13 polyubiquitination inhibition; UBC13 polyubiquitin chain formation, TR-FRET; inhibition, % at 20 µM; 330,000 compounds, 0.47% hits; in the data active means inhibition above about 45%, passing the limit was not always enough
Target sequence (P61088 whole entry, looked up): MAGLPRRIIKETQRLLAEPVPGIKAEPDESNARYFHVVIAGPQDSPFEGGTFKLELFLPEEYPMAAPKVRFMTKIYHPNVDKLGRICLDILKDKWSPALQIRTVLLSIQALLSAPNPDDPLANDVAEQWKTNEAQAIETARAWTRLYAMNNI
MEKK2 WT-MEK5: raises or lowers MEK5 binding to wildtype human MEKK2 PB1 domain; Q9Y2U5; bead flow cytometry, Alexa488-MEK5 binding to MEKK2 WT; actives lie on both sides; binding response (% of control), % at 10 µM; 290,000 compounds, 1.1% hits; in the data active means binding response below about 67% or above about 130%
Apaf1 inhib: blocks human Apaf-1 apoptosome activity; O14727; reconstituted apoptosome caspase-3 activity, DEVD-Rh110 fluorescence; inhibition, % at 20 µM; 330,000 compounds, 0.71% hits; AID 489030; active means inhibition of at least 40% at 20 µM;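 further: plate controls were DMSO wells for no effect and DEVD-CHO caspase inhibitor wells for full effect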
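Material: reconstituted apoptosome with Apaf-1, cytochrome c, caspase-9, procaspase-3, dATP; medium: pH 7.5 Hepes buffer with CHAPS, BSA, DTT; also added: cytochrome c and DEVD-Rh110 substrate; timing: 30 min plus 50 min, RT; signal: Rh110 fluorescence intensity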
MEKK2wt confirm: raises or lowers MEK5 binding to wildtype human MEKK2, retest; shares compounds with MEKK3 PB1 HTS; bead flow cytometry, Alexa488-MEK5 binding to MEKK2 WT; actives lie on both sides; binding response (% of control), % at 10 µM; 5,900 compounds, 2.4% hits; in the data active means binding response below about 16% or above about 210%; inactive means in between
MEKK2mut confirm: signal of MEK5 binding to mutant human MEKK2, retest; shares compounds with MEKK3 PB1 HTS; 5,900 compounds, 2% hits; bead flow cytometry, Alexa488-MEK5 binding to MEKK2 mutant; AID 1893; percent response, % at 10 µM; in the data active means percent response mostly above about 71%, no sharp cut-off; inactive means mostly below about 38%;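 further: higher means compound restores mutant binding toward wildtype level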
MEKK3 confirm: MEKK3-MEK5 PB1 inhibition, single concentration confirmation | shares compounds with MEKK3 PB1 HTS | bead flow cytometry, Alexa488-MEK5 binding to MEKK3; active compounds read low | binding response (% of control), % at 10 µM | 5,900 compounds, 1.8% hits | AID 1894;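 active means binding response below 72% of control, or above a set upper limit, though filed actives all read lower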;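 further: 100% = DMSO only wells and 0% = binding blocked by excess unlabeled MEK5; lower values mean stronger disruption of MEK5 binding to MEKK3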
* hit, by the source's call; nt = not tested or not shown; [ ] = remark or other dose. This is a sample that favours compounds with a hit; in the whole collection about 3.2% have one here.

SMILES | MEKK3 PB1 HTS | MEKK2mut PB1 HTS | DSG3 Ab inh | UBC13 inh | MEKK2 WT-MEK5 | Apaf1 inhib | MEKK2wt confirm | MEKK2mut confirm | MEKK3 confirm
C=CCn1c(NS(=O)(=O)c2ccccc2)c(S(=O)(=O)c2ccc(C)cc2)c2nc3ccccc3nc21 | 108 | -1 | 115 | nt | 104 | nt | nt | nt | nt
COc1ccc(Cl)cc1NC(=S)N1CCC(c2ccc(C)cc2)C1 (stereo not drawn) | 106 | 4 | 99 | -1 | 103 | 7 | nt | nt | nt
CCN(CC)S(=O)(=O)c1cccc(C(=O)NCC2CCCO2)c1 (stereo not drawn) | 83 | -9 | 96 | 2 | 84 | -12 | nt | nt | nt
O=C(CCc1nnc(CCCc2ccccc2)o1)NCCc1ccccc1 | 99 | -6 | 88 | 3 | 98 | 11 | nt | nt | nt
Cc1ccc(Nc2nnc(SCC(=O)c3ccc(Br)s3)s2)c(C)c1 | 72*[inhibitor] | 2 | 94 | -12 | 94 | 17 | 97 | -8 | 99
C=CCNC(=S)N/N=C(\C)c1cc(OC)c(OC)c(OC)c1 | 137* | 0 | nt | -6 | 106 | 18 | 105 | 1 | 105
N/C(=N\N=C/c1ccc(Br)cc1)N/N=C\c1ccc(Br)cc1 | 110 | 102* | 115 | 7 | 215* | -2 | 129 | 21 | 105
COC(=O)c1sc(NC(=O)COc2ccc(OC)cc2)nc1C | 105 | 13 | 99 | 2 | 102 | -5 | nt | nt | nt
Cc1ccc(-c2cn3cccnc3n2)cc1NC(=O)c1cccs1 | 133* | 0 | 102 | 23 | 103 | -5 | 99 | -1 | 99
COC(=O)c1cc(Br)ccc1OC(=O)c1cccnc1 | 0.0*[inhibitor] | -17 | nt | -2 | 0.0*[inhibitor] | 0 | 102 | 1 | 100
Cc1ccc(Nc2nc(NCC3CCCO3)nc(N)c2[N+](=O)[O-])cc1C (stereo not drawn) | 74*[inhibitor] | -1 | 95 | -8 | 95 | -7 | 106 | 5 | 102
O=C(Nc1cccc(Cl)c1)N1CCN(C/C=C/c2ccccc2)CC1 | 107 | 16 | nt | 11 | 139* | -1 | 113 | 8 | 101
C=CCN1C=C2C(=O)C(C)(OC(=O)C3CCCC3)C(=O)C(c3ccccc3)=C2C=C1CCCC(=O)OC (stereo not drawn) | 96 | 4 | 111 | -34 | 96 | 38 | nt | nt | nt
CC(=O)Nc1ccc(SCC(=O)N2CCN(S(=O)(=O)c3ccccc3)CC2)cc1 | 104 | 0 | 95 | 1 | 104 | 8 | nt | nt | nt
COc1ccc(/C=N/NC(=O)CCc2n[nH]c(=O)[nH]c2=O)cc1OC | 129* | 0 | 104 | 3 | 106 | -1 | 110 | 14 | 108
O=C(CSc1nc(=O)n2ccccc2n1)NCc1ccccc1 | nt | nt | 116 | -9 | nt | -1 | nt | nt | nt
COc1cccc(NC(=O)CN(c2cccc(C(F)(F)F)c2)S(C)(=O)=O)c1 | 80*[inhibitor] | -4 | nt | 5 | 81 | 11 | 101 | 2 | 100
COC(=O)c1ccnc(/C=N/O)c1 | 80*[inhibitor] | -10 | 105 | 0 | 85 | 0 | 96 | -6 | 102
COc1ccc(NC(=O)c2cn(CCC#N)nc2-c2cccs2)cc1 | 140* | 1 | 101 | 0 | 108 | 5 | 104 | 4 | 104
CC1CN(c2ccc([N+](=O)[O-])c(NCCOc3ccc(Cl)cc3)c2)CC(C)N1 (stereo not drawn) | 109 | 48* | 112 | 22 | 222* | 27 | 163 | 31 | 103
COc1ccc(-c2cc(CCCC(=O)NCCc3ccccc3)no2)cc1 | 0.0*[inhibitor] | -26 | 98 | -11 | -15*[inhibitor] | 2 | 100 | -3 | 104
CC1CC2=C(C(=O)O1)C(c1ccccc1)Nc1ccccc1N2 (stereo not drawn) | 79 | -1 | 121 | -4 | 98 | -9 | nt | nt | nt
N#C/C(=N\Nc1ccc(Cl)c(Cl)c1)C(=O)C1CC1 | 45*[inhibitor] | -8 | 93 | -3 | 45*[inhibitor] | -2 | 94 | -2 | 99
COc1ccc(C(CCNCc2ccc(N(C)C)cc2)c2ccccc2)cc1 (stereo not drawn) | 109 | 22 | 96 | 17 | 159* | 15 | 137 | 11 | 98
O=[N+]([O-])c1ccc(CN2CCN(c3ccccc3)CC2)o1 | 122* | 16 | 105 | -9 | 128 | -6 | 103 | 4 | 104
SMILES | MEKK3 PB1 HTS | MEKK2mut PB1 HTS | DSG3 Ab inh | UBC13 inh | MEKK2 WT-MEK5 | Apaf1 inhib | MEKK2wt confirm | MEKK2mut confirm | MEKK3 confirm
COc1cccc(NC(=O)C2CCN(C(=O)NC3CCCCC3)CC2)c1 | 101 | 3 | 96 | 3 | 102 | -5 | nt | nt | nt
O=C(C[n+]1cccc(C(=O)N/N=C/c2cccc([N+](=O)[O-])c2)c1)c1ccccc1 | nt | nt | 162 | 6 | nt | 35 | nt | nt | nt
O=C(c1ccc(NC(=O)C(c2ccccc2)c2ccccc2)cc1)c1ccc(C(=O)O)c(C(=O)O)c1 | 102 | 1 | 116 | -18 | 99 | 5 | nt | nt | nt
CC(=O)Nc1ccc(S(=O)(=O)N2CCN(C(=O)c3ncoc3-c3ccc(F)cc3)CC2)cc1 | 102 | -7 | 104 | -6 | 98 | -1 | nt | nt | nt
Cc1ccc2[nH]cc(CCNC(=O)c3cccs3)c2c1 | 101 | -5 | 104 | 4 | 97 | 2 | nt | nt | nt
CN(C)CCN(C(=O)c1ccc(S(=O)(=O)N(C)c2ccccc2)cc1)c1nc2cc3c(cc2s1)OCO3 | 104 | 17 | nt | 2 | 126 | 17 | nt | nt | nt
CC(C)(C)c1ccc(S(=O)(=O)N2CC(C(=O)O)Oc3ccc(Cl)cc32)cc1 (stereo not drawn) | 104 | 4 | 98 | -2 | 105 | 7 | nt | nt | nt
O=C(N/N=C/c1ccc(OC(=O)c2ccccc2)cc1)c1cccc(O)c1 | 137* | 0 | 98 | -3 | 113 | 0 | 92 | 0 | 101
O=C(Nc1ccc(S(=O)(=O)Nc2nccs2)cc1)c1nn(-c2ccccc2)ccc1=O | 101 | 3 | 83 | -4 | 101 | 9 | nt | nt | nt
C=C(C)COc1ccc(-c2[nH]ncc2Oc2ccccc2OCC)c(O)c1 | 106 | 0 | 104 | 21 | 107 | 25 | nt | nt | nt
COc1ccc(-c2sc3cc4c(cc3c2C#Cc2cncn2C)OCO4)cc1 | nt | nt | 100 | 20 | nt | 16 | nt | nt | nt
CCCn1nnc(NC(=O)c2sc3ccccc3c2Cl)n1 | 74*[inhibitor] | -14 | 118 | -12 | 81 | -7 | 104 | 9 | 103
CCC1CCCCN1C(=O)COC(=O)c1cncc(Br)c1 (stereo not drawn) | nt | nt | 101 | nt | nt | nt | nt | nt | nt
COc1ccc(CN2CC(C(=O)NCc3ccc4c(c3)OCO4)CC2=O)cc1 (stereo not drawn) | 101 | 3 | 101 | 6 | 104 | 0 | nt | nt | nt
CCCCCCOC(=O)C[N+](C)(C)CCOC1CC2CCC1(C)C2(C)C (stereo not drawn) | 113 | 14 | 115 | 54* | 202* | 52* | 146 | 23 | 106
Cc1csc(NC(=O)CCn2c(=O)sc3ccccc32)n1 | 70*[inhibitor] | -7 | 104 | 12 | 81 | 5 | 100 | 2 | 102
